The target of series [1] is T1, C-X-C chemokine receptor type 3 (Mus musculus, UniProt O88410).
T1 sequence (O88410 whole entry): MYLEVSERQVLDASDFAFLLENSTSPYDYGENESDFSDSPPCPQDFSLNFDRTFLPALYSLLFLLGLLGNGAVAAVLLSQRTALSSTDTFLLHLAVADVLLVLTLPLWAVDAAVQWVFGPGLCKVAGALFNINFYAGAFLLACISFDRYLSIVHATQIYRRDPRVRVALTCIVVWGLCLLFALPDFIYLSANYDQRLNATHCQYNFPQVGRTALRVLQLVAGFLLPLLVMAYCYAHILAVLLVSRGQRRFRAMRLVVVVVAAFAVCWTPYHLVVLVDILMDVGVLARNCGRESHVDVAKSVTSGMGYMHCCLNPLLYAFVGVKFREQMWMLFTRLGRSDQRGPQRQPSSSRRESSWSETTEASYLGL
In words: Displacement of [125I]-IP10 from mouse CXCR3 expressed in human PBMC after 2 hrs in RPMI buffer by scintillation counting. In short, it runs like this:
(§1)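 PBMC bearing CXCR3 were co-incubated with antagonist and recombinant human [125I]-IP10 for 2 h at room temperature in RPMI-1640 (no phenol red) with 0.5% BSA. Cells were harvested onto filter plates and bound radioactivity was counted by scintillation. IC50 values are means of three experiments.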

Series [2] can be described thus: Oral bioavailability in mouse at 2 mg/kg. The settings on record: in vivo. The format is ADME, organism-based.
A short description of series [3]: Mean residence time in dog at 1 mg/kg, iv. The format is ADME, organism-based, Canis lupus familiaris. Also on record: dose 1 mg/kg, route intravenous. The settings on record: in vivo.
A short description of series [4]: Volume of distribution at steady state in cynomolgus monkey at 1 mg/kg, iv. The settings on record: in vivo, read-out: Vdss. Also on record: dose 1 mg/kg, route intravenous. The format is ADME, organism-based, Macaca fascicularis.
Series [5] is described as follows: Mean residence time in cynomolgus monkey at 1 mg/kg, iv. Type of series: ADME, organism-based, Macaca fascicularis. Also on record: dose 1 mg/kg, route intravenous. The settings on record: in vivo.
The nature of series [6]: Oral bioavailability in dog at 2.5 mg/kg. The format is ADME, organism-based, Canis lupus familiaris. The settings on record: in vivo.
For series [7], the system named is Blood. As to the kind of experiment: Drug level in bleomycin-induced mouse blood at 10 mg/mL, sc. Type of series: ADME, tissue-based.
Series [8] deals with T2, C-X-C chemokine receptor type 3 (Canis lupus familiaris, UniProt Q5KSK8).
T2 sequence (Q5KSK8 whole entry): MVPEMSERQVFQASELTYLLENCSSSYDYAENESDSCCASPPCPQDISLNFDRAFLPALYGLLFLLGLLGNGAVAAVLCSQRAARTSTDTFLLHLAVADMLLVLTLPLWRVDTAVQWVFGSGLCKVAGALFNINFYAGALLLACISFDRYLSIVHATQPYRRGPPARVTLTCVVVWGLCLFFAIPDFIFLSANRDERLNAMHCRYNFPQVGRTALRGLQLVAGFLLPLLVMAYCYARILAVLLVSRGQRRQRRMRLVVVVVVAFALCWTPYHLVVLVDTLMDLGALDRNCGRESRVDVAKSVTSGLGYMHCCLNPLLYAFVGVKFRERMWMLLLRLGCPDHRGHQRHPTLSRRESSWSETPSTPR
As to the kind of experiment: Displacement of [125I]-IP10 from dog CXCR3 expressed in human PBMC after 2 hrs in RPMI buffer by scintillation counting. The procedure, abridged: as §1
On the technique in general: In a radioligand displacement assay an active substance lowers the binding of a labelled ligand.

Series [9] can be described thus: Clearance in dog at 1 mg/kg, iv. Type of series: ADME, organism-based, Canis lupus familiaris. Also on record: dose 1 mg/kg, route intravenous. The settings on record: in vivo.
A short description of series [10]: Clearance in mouse at 0.5 mg/kg, iv. The format is ADME, organism-based. Also on record: dose 0.5 mg/kg, route intravenous. The settings on record: in vivo.

Here are results for one compound from ChEMBL document CHEMBL1153804, “Optimization of a series of quinazolinone-derived antagonists of CXCR3” (Bioorg Med Chem Lett, 2009).

By IC50 is commonly meant the concentration that gives 50% inhibition. As a reminder, the bioavailability is the share of a dose that reaches the circulation, judged against a reference dose that is usually intravenous. By MRT is commonly meant the average time that molecules of a dose stay in the body. In general, clearance refers to a measure of how efficiently the substance is removed, as volume per time.

Structures are written as SMILES.

Consider `CCS(=O)(=O)CCN(C(=O)Cc1ccc(F)c(C(F)(F)F)c1)[C@H](C)c1nc2ncccc2c(=O)n1-c1ccc(OCC(F)(F)F)cc1`, for which the concentration for half-maximal inhibition (IC50) in [1] amounted to 3 nM; in series [8], 5 nM. The bioavailability in series [2] is 84%; in series [6], 25%. The MRT in series [3] was 2.5 h; in [5], 1.6 h. In series [4], the Vd worked out at 1.4 L/kg. This compound also returned a Drug uptake in series [7] of 35 ng/mL. Also, the clearance is 7.5 mL/min/kg in [9] and 13 mL/min/kg in series [10].
